The source made the active and inactive calls. No cut-off for these calls is given here.
Tests used:
Leishmania amazonensis [1] = experiment: Synergistic antileishmanial activity against stationary-phase Leishmania amazonensis MHOM/BR/75/LTB0016 promastigotes infected in Balb/c mouse assessed as reduction in parasite load at 1 mg/kg, po administered once daily via orogastric tube starting from 7 days post infection for 32 days in presence of 4 mg/kg miltefosine by dilution method relative to control; assay type: functional; set-up: scale not given: the % may be the effect or the level left
Procedure, shortened: (§1)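 Ear infection and daily oral dosing were as for the lesion study in female BALB/c mice, ending at euthanasia on day 32. Infected ears were excised, weighed, minced in Schneider's medium with 10% FCS and serially diluted. Viable parasites per ear were estimated from the highest dilution still growing promastigotes after 7 days at 26 °C. Mean ± SE, n = 5 ears.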

Mus musculus [2] = experiment: (§2) Hepatotoxicity in Balb/c mouse infected with stationary-phase Leishmania amazonensis MHOM/BR/75/LTB0016 promastigotes assessed as serum AST level at 2 mg/kg, po administered once daily via orogastric tube for 32 days starting from 7 days post infection measured post last dose (reference value: 161.1 +/- 20.99 U/L); assay type: toxicity, organism-based; conditions: in vivo
Procedure, shortened: (§3)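 Infected female BALB/c mice, dosed orally once daily from day 7 to day 32, had serum AST, ALT and creatinine measured by dry chemistry technology at the PDTIS-FIOCRUZ facility. Mean ± SE, n = 5.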

Leishmania amazonensis [3] = experiment: (§4) Antileishmanial activity against stationary-phase Leishmania amazonensis MHOM/BR/75/LTB0016 promastigotes infected in Balb/c mouse assessed as reduction in lesion size at 2 mg/kg, po administered once daily via orogastric tube starting from 7 days post infection for 32 days measured twice weekly during compound dosing by caliper method; assay type: functional, organism-based
Procedure, shortened: (§5)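 Female BALB/c mice, 10−12 weeks, were infected intradermally in the right ear with 2 × 10^6 stationary-phase promastigotes in 10 μL PBS. From day 7 post-infection, dosing was oral by orogastric tube once daily, seven times per week, until day 32. Compound in DMSO (1% v/v), miltefosine in PBS; controls got vehicle suspension with DMSO 0.2% v/v. Lesion size was read by dial caliper twice weekly; n = 5.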

Mus musculus [4] = experiment: as §2, with “serum ALT” for “serum AST”, “at 1” for “at 2”, “dose in presence of 4 mg/kg miltefosine” for “dose”, “value: 88.41” for “value: 161.1”, “+/- 8.77” for “+/- 20.99”; assay type: toxicity, organism-based; conditions: in vivo; procedure, shortened: as §3
Leishmania amazonensis [5] = experiment: (§6) Synergistic antileishmanial activity against stationary-phase Leishmania amazonensis MHOM/BR/75/LTB0016 promastigotes infected in human THP1-derived macrophages assessed as fractional inhibitory concentration at test compound to miltefosine ratio of 3:2 by serial dilution based light microscopic method; assay type: functional
Procedure, shortened: (§7)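 In the infected THP-1 macrophage fixed-ratio assay, FIC and ∑FIC came from each ratio's EC50 by the modified fixed-ratio isobologram method. Mean ∑FIC was the average of the ∑FICs and was used to classify the interaction; isobolograms were plotted from each ratio's FIC values.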

Mus musculus [6] = experiment: as §2, with “at 1” for “at 2”, “dose in presence of 4 mg/kg miltefosine” for “dose”; assay type: toxicity, organism-based; conditions: in vivo; procedure, shortened: as §3
Leishmania amazonensis [7] = experiment: Antileishmanial activity against stationary-phase Leishmania amazonensis MHOM/BR/75/LTB0016 promastigotes infected in human THP1-derived macrophages at test compound to miltefosine ratio of 3:2 by serial dilution based light microscopic method; assay type: functional, organism-based
Mus musculus [8] = experiment: as §2, with “ALT” for “AST”, “88.41” for “161.1”, “8.77” for “20.99”; assay type: toxicity, organism-based; conditions: in vivo; procedure, shortened: as §3
Leishmania amazonensis [9] = experiment: Antileishmanial activity against stationary-phase Leishmania amazonensis MHOM/BR/75/LTB0016 promastigotes infected in Balb/c mouse assessed as reduction in parasite load at 2 mg/kg, po administered once daily via orogastric tube starting from 7 days post infection for 32 days by dilution method; assay type: functional, organism-based; procedure, shortened: as §1
Leishmania amazonensis [10] = experiment: as §6, with “2:3” for “3:2”; assay type: functional; procedure, shortened: as §7
Leishmania amazonensis [11] = experiment: Synergistic antileishmanial activity against stationary-phase Leishmania amazonensis MHOM/BR/75/LTB0016 promastigotes infected in Balb/c mouse assessed as reduction in lesion size at 1 mg/kg, po administered once daily via orogastric tube starting from 7 days post infection for 32 days measured twice weekly during compound dosing in presence of 4 mg/kg miltefosine by caliper method relative to control; assay type: functional; set-up: scale not given: the % may be the effect or the level left; procedure, shortened: as §5
Leishmania amazonensis [12] = experiment: as §6, with “1:4” for “3:2”; assay type: functional; procedure, shortened: as §7
Leishmania amazonensis [13] = experiment: Antileishmanial activity against stationary-phase Leishmania amazonensis MHOM/BR/75/LTB0016 promastigotes infected in human THP1-derived macrophages at test compound to miltefosine ratio of 4:1 by serial dilution based light microscopic method; assay type: functional, organism-based
Mus musculus [14] = experiment: as §2, with “Renal toxicity” for “Hepatotoxicity”, “creatinine” for “AST”, “0.61” for “161.1”, “0.06 mg/dl)” for “20.99 U/L)”; assay type: organism-based; conditions: in vivo; procedure, shortened: as §3
Leishmania amazonensis [15] = experiment: Antileishmanial activity against stationary-phase Leishmania amazonensis MHOM/BR/75/LTB0016 promastigotes infected in human THP1-derived macrophages by serial dilution based light microscopic method; assay type: functional, organism-based
Leishmania amazonensis [16] = experiment: Antileishmanial activity against stationary-phase Leishmania amazonensis MHOM/BR/75/LTB0016 promastigotes infected in human THP1-derived macrophages at test compound to miltefosine ratio of 1:4 by serial dilution based light microscopic method; assay type: functional, organism-based
Leishmania amazonensis [17] = experiment: Antileishmanial activity against stationary-phase Leishmania amazonensis MHOM/BR/75/LTB0016 promastigotes infected in human THP1-derived macrophages at test compound to miltefosine ratio of 2:3 by serial dilution based light microscopic method; assay type: functional, organism-based
Leishmania amazonensis [18] = experiment: as §6, with “4:1” for “3:2”; assay type: functional; procedure, shortened: as §7
Mus musculus [19] = experiment: (§8) Renal toxicity in Balb/c mouse infected with stationary-phase Leishmania amazonensis MHOM/BR/75/LTB0016 promastigotes assessed as serum creatinine level at 1 mg/kg, po administered once daily via orogastric tube for 32 days starting from 7 days post infection measured post last dose in presence of 4 mg/kg miltefosine (reference value: 0.61 +/- 0.06 mg/dl); assay type: organism-based; conditions: in vivo; procedure, shortened: as §3
Leishmania amazonensis [20] = experiment: Antileishmanial activity against stationary-phase Leishmania amazonensis MHOM/BR/75/LTB0016 promastigotes infected in human THP1-derived macrophages at apigenin to test compound ratio of 1:4 by serial dilution based light microscopic method; assay type: functional, organism-based
Leishmania amazonensis [21] = experiment: Antileishmanial activity against stationary-phase Leishmania amazonensis MHOM/BR/75/LTB0016 promastigotes infected in human THP1-derived macrophages at apigenin to test compound ratio of 4:1 by serial dilution based light microscopic method; assay type: functional, organism-based
Leishmania amazonensis [22] = experiment: as §4, with “at 8” for “at 2”; assay type: functional, organism-based; procedure, shortened: as §5
Mus musculus [23] = experiment: as §8, with “at 8” for “at 1”, “dose” for “dose in presence of 4 mg/kg miltefosine”; assay type: organism-based; conditions: in vivo; procedure, shortened: as §3
Leishmania amazonensis [24] = experiment: Synergistic antileishmanial activity against stationary-phase Leishmania amazonensis MHOM/BR/75/LTB0016 promastigotes infected in human THP1-derived macrophages assessed as fractional inhibitory concentration at apigenin to test compound ratio of 2:3 by serial dilution based light microscopic method; assay type: functional; procedure, shortened: as §7
Leishmania amazonensis [25] = experiment: Antileishmanial activity against stationary-phase Leishmania amazonensis MHOM/BR/75/LTB0016 promastigotes infected in human THP1-derived macrophages at apigenin to test compound ratio of 3:2 by serial dilution based light microscopic method; assay type: functional, organism-based
Leishmania amazonensis [26] = experiment: Antileishmanial activity against stationary-phase Leishmania amazonensis MHOM/BR/75/LTB0016 promastigotes infected in human THP1-derived macrophages at apigenin to test compound ratio of 2:3 by serial dilution based light microscopic method; assay type: functional, organism-based
Leishmania amazonensis [27] = experiment: Synergistic antileishmanial activity against stationary-phase Leishmania amazonensis MHOM/BR/75/LTB0016 promastigotes infected in human THP1-derived macrophages assessed as fractional inhibitory concentration at apigenin to test compound ratio of 1:4 by serial dilution based light microscopic method; assay type: functional; procedure, shortened: as §7
Mus musculus [28] = experiment: as §2, with “serum ALT” for “serum AST”, “at 8” for “at 2”, “value: 88.41” for “value: 161.1”, “+/- 8.77” for “+/- 20.99”; assay type: toxicity, organism-based; conditions: in vivo; procedure, shortened: as §3
Leishmania amazonensis [29] = experiment: Antileishmanial activity against stationary-phase Leishmania amazonensis MHOM/BR/75/LTB0016 promastigotes infected in Balb/c mouse assessed as reduction in parasite load at 8 mg/kg, po administered once daily via orogastric tube starting from 7 days post infection for 32 days by dilution method; assay type: functional, organism-based; procedure, shortened: as §1
Mus musculus [30] = experiment: as §2, with “at 8” for “at 2”; assay type: toxicity, organism-based; conditions: in vivo; procedure, shortened: as §3
Leishmania amazonensis [31] = experiment: Synergistic antileishmanial activity against stationary-phase Leishmania amazonensis MHOM/BR/75/LTB0016 promastigotes infected in human THP1-derived macrophages assessed as fractional inhibitory concentration at apigenin to test compound ratio of 4:1 by serial dilution based light microscopic method; assay type: functional; procedure, shortened: as §7
Leishmania amazonensis [32] = experiment: Synergistic antileishmanial activity against stationary-phase Leishmania amazonensis MHOM/BR/75/LTB0016 promastigotes infected in human THP1-derived macrophages assessed as fractional inhibitory concentration at apigenin to test compound ratio of 3:2 by serial dilution based light microscopic method; assay type: functional; procedure, shortened: as §7

Question: What does the source list for `O=c1cc(-c2ccc(O)cc2)oc2cc(O)cc(O)c12` [APIGENIN]?
Answer: Activity (Leishmania amazonensis [1]): 95%; Activity (Mus musculus [2]): 100.5 U/L; Activity (Leishmania amazonensis [3]): Active; Activity (Mus musculus [4]): 53.55 U/L; FIC50 (Leishmania amazonensis [5]): 0.37; Activity (Mus musculus [6]): 115.1 U/L; EC50 (Leishmania amazonensis [7]): 1.43 µM; Activity (Mus musculus [8]): 43.21 U/L; Activity (Leishmania amazonensis [9]): Active; FIC50 (Leishmania amazonensis [10]): 0.18; Activity (Leishmania amazonensis [11]): 75%; FIC50 (Leishmania amazonensis [12]): 0.04; EC50 (Leishmania amazonensis [13]): 2.99 µM; Activity (Mus musculus [14]): 0.63 mg/dL; EC50 (Leishmania amazonensis [15]): 3.85 µM; EC50 (Leishmania amazonensis [16]): 0.16 µM; EC50 (Leishmania amazonensis [17]): 0.73 µM; FIC50 (Leishmania amazonensis [18]): 0.77; Activity (Mus musculus [19]): 0.69 mg/dL

Question: For `CCCCCCCCCCCCCCCCOP(=O)([O-])OCC[N+](C)(C)C` [MILTEFOSINE], which EC50 (Leishmania amazonensis [20]) is on record?
Answer: The EC50 was 1.13 µM.

Question: And the EC50 (Leishmania amazonensis [21])?
Answer: The EC50 was 0.44 µM.

Question: And the Activity (Leishmania amazonensis [22])?
Answer: The Activity was “Active”.

Question: And the Activity (Mus musculus [23])?
Answer: Its Activity is 0.66 mg/dL.

Question: What about the FIC50 (Leishmania amazonensis [24]) of the same compound?
Answer: The FIC50 was 2.03.

Question: And the EC50 (Leishmania amazonensis [25])?
Answer: The EC50 was 0.73 µM.

Question: And the EC50 (Leishmania amazonensis [26])?
Answer: The EC50 was 1.53 µM.

Question: What about the FIC50 (Leishmania amazonensis [27]) of the same compound?
Answer: Its FIC50 is 1.5.

Question: And the Activity (Mus musculus [28])?
Answer: The Activity was 61.14 U/L.

Question: What about the Activity (Leishmania amazonensis [29]) of the same compound?
Answer: Its Activity is “Active”.

Question: And the Activity (Mus musculus [30])?
Answer: Its Activity is 271.1 U/L.

Question: And the EC50 (Leishmania amazonensis [15])?
Answer: The EC50 was 0.75 µM.

Question: And the FIC50 (Leishmania amazonensis [31])?
Answer: Its FIC50 is 0.58.

Question: And the FIC50 (Leishmania amazonensis [32])?
Answer: The FIC50 was 0.96.

Reference: ChEMBL document CHEMBL4196142, “Efficacy of Apigenin and Miltefosine Combination Therapy against Experimental Cutaneous Leishmaniasis” (J Nat Prod, 2018)
